Experimental data of several laboratories.
Lines come from different studies, so protocols differ.
Target: Casein kinase II subunit alpha' (CSNK2A2, Homo sapiens, UniProt P19784)

SMILES | test | conditions | remaining binding [%]
O=C(N1CCS(=O)(=O)CC1)N1C[C@H](c2ccc(OC(F)(F)F)cc2)C[C@H](c2nc(C3CC3)no2)C1 | cell-free assay, competition with immobilised ligand | 1 µM | 100
CNC(=O)[C@@H]1CC[C@@H](n2c(-c3ccc4cnccc4c3)nc3ccc(C(=O)NCc4cccc(C(N)=O)c4)cc32)C1 | binding, competition with immobilised ligand | 1 µM | 100
CC1=C(C#N)[C@@H](c2ccc3[nH]nc(C)c3c2)C(C#N)=C(c2ccc(Cl)cc2)N1 | cell-free assay, competition with immobilised ligand | 1 µM | 100
Cc1cnc(Nc2ccc(C(=O)N3CCC(N4CCCC4)CC3)cc2)nc1-c1cc2ccccc2s1 | binding, competition with immobilised ligand | 1 µM | 0
CN(C)c1ncc(F)c(-c2cnn3ncccc23)n1 | binding | 1 µM | 100
CO[C@@H](C)c1c(Nc2ccc([C@@H](N(C)C(=O)C3CCS(=O)(=O)CC3)C(F)(F)F)cc2)cnc2cc(Cl)nn12 | cell-free assay, competition with immobilised ligand | 1 µM | 100
O=C(c1ccc(Nc2nccc(-c3cc4ccccc4s3)n2)cc1)N1CCC(N2CCCC2)CC1 | binding, competition with immobilised ligand | 1 µM | 1.8
CN(CCCC(F)(F)F)c1nccc(-c2cnn3ncccc23)n1 | binding | 1 µM | 92
CC(C)(O)c1cncc(-c2nc3ccc(F)cc3n2C2CC2)c1 | cell-free assay, competition with immobilised ligand | 1 µM | 100
N[C@H]1CCN(c2nccc(-c3cnn4ncccc34)n2)C1 | binding | 1 µM | 88
FC(F)(F)Oc1cccc(-c2cnc3ccc(-c4ccncc4)nn23)c1 | cell-free assay, competition with immobilised ligand | 5 µM | 23
CN(C)c1nccc(-c2cnc3ncccn23)n1 | binding | 1 µM | 24
O=C(NCC1CCOCC1)c1n[nH]cc1NC(=O)c1c(F)cccc1F | binding, competition with immobilised ligand | 1 µM | 76
C=CC(=O)N1CCC(C(=O)NCC(=O)N2CCN(c3nc(-c4cnc(N)nc4C(F)F)nc(N4CCOCC4)n3)CC2)CC1 | binding, competition with immobilised ligand | 1 µM | 100
c1cnn2ncc(-c3ccnc(N4CCC45COC5)n3)c2c1 | binding | 1 µM | 24
COc1cnc(Nc2cccc(S(N)(=O)=O)c2)nc1N1CCN(c2ccccc2)CC1 | binding, competition with immobilised ligand | 1 µM | 90
O=C(c1ccc(Nc2ncc(Cl)c(-c3ccc(Cl)s3)n2)cc1)N1CCC(N2CCCC2)CC1 | binding, competition with immobilised ligand | 1 µM | 0.15
O=C(NS(=O)(=O)c1ccc(NCC2CCOCC2)c([N+](=O)[O-])c1)c1ccc(N2CCN(Cc3ccc(C(F)(F)F)cc3-c3ccc(Cl)cc3)CC2)cc1Oc1cnc2[nH]ccc2c1 | cell-free assay, competition with immobilised ligand | 1 µM | 100
COc1ncc2cc3ccccc3nc2c1C#N | cell-free assay, competition with immobilised ligand | 5 µM | 97
Nc1ncc2c(n1)-c1c([nH]c3ccc(C#CC4CC4)cc13)CCCC2 | binding, competition with immobilised ligand | 1 µM | 82
COc1cc(-c2cn(C3CCc4ccccc4N(CC(F)(F)F)C3=O)nn2)ccc1-n1ccc(C)n1 (stereo not shown) | cell-free assay, competition with immobilised ligand | 1 µM | 84
C[C@@H]1CCN(c2nccc(-c3cnn4ncccc34)n2)C1 | binding | 1 µM | 60
